Test [1] deals with RAC-beta serine/threonine-protein kinase (Homo sapiens, UniProt P31751). As to the kind of experiment: Inhibition of AKT2 (unknown origin) at 30 uM by microfluidic mobility shift assay relative to control. A digest of the protocol: (§1)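 Single-point screen in a 24-enzyme kinase panel using a microfluidic assay. Each compound was tested at […] with ATP at roughly the Km for each enzyme. The pan-AGC inhibitor H-89 served as an internal control on every plate.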

The target in test [2] is Tyrosine-protein kinase Lyn (Homo sapiens, UniProt P07948). The test can be described thus: Inhibition of LYN (unknown origin) at 30 uM by microfluidic mobility shift assay relative to control. A digest of the protocol: as §1
For test [3], the target named is Tyrosine-protein kinase Fyn (Homo sapiens, UniProt P06241). The test can be described thus: Inhibition of FYN (unknown origin) at 30 uM by microfluidic mobility shift assay relative to control. The essentials:
as §1

For test [4], the target named is Ribosomal protein S6 kinase alpha-5 (Homo sapiens, UniProt O75582). As to the kind of experiment: Inhibition of MSK1 (unknown origin) at 30 uM by microfluidic mobility shift assay relative to control. The essentials:
as §1

The species entered for a further test is Homo sapiens. The test can be described thus: Inhibition of PKA (unknown origin) at 30 uM by microfluidic mobility shift assay relative to control. The essentials:
as §1

The target in test [5] is Insulin receptor (Homo sapiens) (UniProt P06213). The test can be described thus: Inhibition of INSR (unknown origin) at 30 uM by microfluidic mobility shift assay relative to control. The essentials:
as §1

Test [6] addresses MAP kinase-activated protein kinase 2 (Homo sapiens) (UniProt P49137). As to the kind of experiment: Inhibition of MK2 (unknown origin) at 30 uM by microfluidic mobility shift assay relative to control. A digest of the protocol:
as §1

Test [7] concerns the target Glycogen synthase kinase-3 beta (Homo sapiens, UniProt P49841). The test can be described thus: Inhibition of GSK3beta (unknown origin) at 30 uM by microfluidic mobility shift assay relative to control. A digest of the protocol:
as §1

Test [8] addresses T1, Serine/threonine-protein kinase Chk1 (Homo sapiens) (UniProt O14757).
T1 sequence (whole entry): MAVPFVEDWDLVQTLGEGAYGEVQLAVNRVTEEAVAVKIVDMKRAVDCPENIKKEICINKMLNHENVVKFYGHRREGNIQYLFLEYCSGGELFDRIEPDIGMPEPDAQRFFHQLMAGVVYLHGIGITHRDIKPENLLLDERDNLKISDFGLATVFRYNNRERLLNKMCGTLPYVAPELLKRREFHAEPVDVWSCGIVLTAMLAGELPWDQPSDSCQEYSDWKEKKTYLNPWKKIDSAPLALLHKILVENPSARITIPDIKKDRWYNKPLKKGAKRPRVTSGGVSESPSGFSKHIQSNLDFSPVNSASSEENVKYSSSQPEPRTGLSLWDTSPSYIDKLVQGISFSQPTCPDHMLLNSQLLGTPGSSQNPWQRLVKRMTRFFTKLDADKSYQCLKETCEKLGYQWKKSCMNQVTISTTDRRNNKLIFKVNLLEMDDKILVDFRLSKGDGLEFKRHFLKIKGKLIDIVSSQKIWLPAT
As to the kind of experiment: Inhibition of CHK1 (unknown origin) at 30 uM by microfluidic mobility shift assay relative to control. A digest of the protocol: as §1

The target of test [9] is T2, Serine/threonine-protein kinase D2 (Homo sapiens) (UniProt Q9BZL6).
T2 sequence (whole entry): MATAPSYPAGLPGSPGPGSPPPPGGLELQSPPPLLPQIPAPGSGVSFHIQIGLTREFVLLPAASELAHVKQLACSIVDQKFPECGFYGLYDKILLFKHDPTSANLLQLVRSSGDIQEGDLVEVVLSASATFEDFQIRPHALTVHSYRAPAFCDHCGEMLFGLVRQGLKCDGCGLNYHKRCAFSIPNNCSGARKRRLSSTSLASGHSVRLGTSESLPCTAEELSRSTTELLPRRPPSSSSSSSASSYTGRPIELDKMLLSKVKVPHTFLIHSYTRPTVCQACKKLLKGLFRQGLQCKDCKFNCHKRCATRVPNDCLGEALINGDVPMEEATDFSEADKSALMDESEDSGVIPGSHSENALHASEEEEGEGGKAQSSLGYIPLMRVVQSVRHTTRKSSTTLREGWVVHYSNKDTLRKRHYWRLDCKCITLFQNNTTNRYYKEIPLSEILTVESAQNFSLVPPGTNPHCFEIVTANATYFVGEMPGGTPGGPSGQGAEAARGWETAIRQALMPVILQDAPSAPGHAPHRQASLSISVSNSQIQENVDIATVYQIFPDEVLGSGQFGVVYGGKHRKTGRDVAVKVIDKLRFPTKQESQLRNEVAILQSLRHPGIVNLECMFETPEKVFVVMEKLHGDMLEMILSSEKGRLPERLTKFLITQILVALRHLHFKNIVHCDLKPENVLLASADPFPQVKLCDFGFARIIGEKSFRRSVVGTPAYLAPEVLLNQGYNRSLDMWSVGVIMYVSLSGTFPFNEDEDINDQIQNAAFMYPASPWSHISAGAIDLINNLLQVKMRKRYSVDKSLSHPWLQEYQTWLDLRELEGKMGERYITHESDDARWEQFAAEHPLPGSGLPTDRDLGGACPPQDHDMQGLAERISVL
The test can be described thus: Inhibition of PKD2 (unknown origin) at 30 uM by microfluidic mobility shift assay relative to control. The essentials: as §1

Test [10] deals with RAC-alpha serine/threonine-protein kinase (Homo sapiens, UniProt P31749). As to the kind of experiment: Inhibition of AKT1 (unknown origin) at 30 uM by microfluidic mobility shift assay relative to control. The essentials: as §1
The target in test [11] is Mitogen-activated protein kinase 14 (Homo sapiens) (UniProt Q16539). The test can be described thus: Inhibition of p38alpha (unknown origin) at 30 uM by microfluidic mobility shift assay relative to control. A digest of the protocol:
as §1

The target in test [12] is Serine/threonine-protein kinase Chk2 (Homo sapiens, UniProt O96017). The test can be described thus: Inhibition of CHK2 (unknown origin) at 30 uM by microfluidic mobility shift assay relative to control. A digest of the protocol:
as §1

Test [13] concerns the target Protein kinase C (PKC) (Homo sapiens) (UniProt O94806+P41743+P17252+P05129+Q05655+P05771+Q05513+Q02156+P24723+Q15139+Q04759). The test can be described thus: Inhibition of PKC (unknown origin) at 30 uM by microfluidic mobility shift assay relative to control. A digest of the protocol: as §1
For test [14], the target named is T3, MAP kinase-activated protein kinase 5 (Homo sapiens) (UniProt Q8IW41).
T3 sequence (whole entry): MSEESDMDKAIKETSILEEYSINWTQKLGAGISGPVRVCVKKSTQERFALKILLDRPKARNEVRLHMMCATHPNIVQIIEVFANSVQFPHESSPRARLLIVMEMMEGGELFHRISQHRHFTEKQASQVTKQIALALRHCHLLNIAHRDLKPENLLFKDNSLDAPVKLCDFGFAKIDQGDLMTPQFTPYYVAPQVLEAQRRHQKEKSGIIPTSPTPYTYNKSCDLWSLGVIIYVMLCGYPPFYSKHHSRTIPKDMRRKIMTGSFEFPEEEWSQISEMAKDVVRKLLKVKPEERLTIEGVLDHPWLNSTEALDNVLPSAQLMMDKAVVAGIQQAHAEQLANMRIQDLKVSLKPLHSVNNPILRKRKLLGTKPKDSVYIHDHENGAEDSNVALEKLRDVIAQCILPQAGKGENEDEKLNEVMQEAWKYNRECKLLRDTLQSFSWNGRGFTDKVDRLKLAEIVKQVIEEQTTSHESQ
As to the kind of experiment: Inhibition of MAPKAPK5 (unknown origin) at 30 uM by microfluidic mobility shift assay relative to control. The essentials: as §1

We go through 8 compounds from ChEMBL document CHEMBL2417369, “Synthesis and evaluation of heteroaryl substituted diazaspirocycles as scaffolds to probe the ATP-binding site of protein kinases” (Bioorg Med Chem, 2013).

In general, inhibition refers to the change of the read-out against control, counted positive when it falls.

Ribosomal protein S6 kinase alpha-5, sequence (O75582 whole entry, looked up): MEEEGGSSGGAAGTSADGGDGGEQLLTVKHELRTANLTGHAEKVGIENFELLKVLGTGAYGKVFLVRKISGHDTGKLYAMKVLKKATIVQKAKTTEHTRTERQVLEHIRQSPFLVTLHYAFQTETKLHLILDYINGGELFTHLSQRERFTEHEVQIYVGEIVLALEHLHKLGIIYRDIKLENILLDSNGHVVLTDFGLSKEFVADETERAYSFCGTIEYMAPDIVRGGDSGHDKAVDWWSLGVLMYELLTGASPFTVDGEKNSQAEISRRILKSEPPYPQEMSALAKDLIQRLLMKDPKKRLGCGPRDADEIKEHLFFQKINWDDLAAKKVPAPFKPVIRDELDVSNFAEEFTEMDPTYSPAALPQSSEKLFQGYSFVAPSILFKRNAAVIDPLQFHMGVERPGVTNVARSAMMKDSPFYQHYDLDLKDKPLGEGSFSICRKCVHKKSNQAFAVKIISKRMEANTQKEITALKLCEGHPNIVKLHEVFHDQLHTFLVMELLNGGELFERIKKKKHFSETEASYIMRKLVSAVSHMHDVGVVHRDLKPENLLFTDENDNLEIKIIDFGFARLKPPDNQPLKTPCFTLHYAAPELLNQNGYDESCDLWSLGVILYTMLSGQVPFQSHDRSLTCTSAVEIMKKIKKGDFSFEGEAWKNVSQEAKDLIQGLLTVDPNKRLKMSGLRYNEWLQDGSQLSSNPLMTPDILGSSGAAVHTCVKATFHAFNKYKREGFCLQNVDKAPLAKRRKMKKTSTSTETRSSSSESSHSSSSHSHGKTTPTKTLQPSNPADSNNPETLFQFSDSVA
RAC-alpha serine/threonine-protein kinase, sequence (P31749 whole entry): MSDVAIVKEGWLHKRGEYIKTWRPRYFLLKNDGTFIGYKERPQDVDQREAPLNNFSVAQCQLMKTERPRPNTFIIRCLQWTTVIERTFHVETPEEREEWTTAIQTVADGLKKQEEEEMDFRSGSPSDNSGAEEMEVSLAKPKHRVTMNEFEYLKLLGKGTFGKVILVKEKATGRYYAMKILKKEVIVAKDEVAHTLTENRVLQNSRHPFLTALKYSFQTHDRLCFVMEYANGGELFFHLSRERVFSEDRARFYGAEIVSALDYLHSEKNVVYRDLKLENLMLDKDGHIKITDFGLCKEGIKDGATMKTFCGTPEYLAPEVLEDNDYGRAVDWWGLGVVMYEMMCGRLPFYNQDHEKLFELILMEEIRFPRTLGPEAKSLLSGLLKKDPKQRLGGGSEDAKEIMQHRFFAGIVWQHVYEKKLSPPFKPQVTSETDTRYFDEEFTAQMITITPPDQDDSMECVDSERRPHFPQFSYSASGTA
MAP kinase-activated protein kinase 2 (Homo sapiens), sequence (P49137 whole entry, looked up): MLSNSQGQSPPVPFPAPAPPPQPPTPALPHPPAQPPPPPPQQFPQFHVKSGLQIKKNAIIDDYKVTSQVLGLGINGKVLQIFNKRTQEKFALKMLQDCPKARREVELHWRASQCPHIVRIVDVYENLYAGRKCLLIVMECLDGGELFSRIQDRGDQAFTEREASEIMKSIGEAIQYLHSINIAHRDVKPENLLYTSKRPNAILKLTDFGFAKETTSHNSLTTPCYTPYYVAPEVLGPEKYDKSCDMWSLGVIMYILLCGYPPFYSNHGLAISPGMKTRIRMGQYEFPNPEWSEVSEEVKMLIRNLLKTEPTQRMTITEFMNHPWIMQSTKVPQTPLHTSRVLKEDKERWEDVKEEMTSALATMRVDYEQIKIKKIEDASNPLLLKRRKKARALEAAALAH
Serine/threonine-protein kinase Chk2, sequence (O96017 whole entry): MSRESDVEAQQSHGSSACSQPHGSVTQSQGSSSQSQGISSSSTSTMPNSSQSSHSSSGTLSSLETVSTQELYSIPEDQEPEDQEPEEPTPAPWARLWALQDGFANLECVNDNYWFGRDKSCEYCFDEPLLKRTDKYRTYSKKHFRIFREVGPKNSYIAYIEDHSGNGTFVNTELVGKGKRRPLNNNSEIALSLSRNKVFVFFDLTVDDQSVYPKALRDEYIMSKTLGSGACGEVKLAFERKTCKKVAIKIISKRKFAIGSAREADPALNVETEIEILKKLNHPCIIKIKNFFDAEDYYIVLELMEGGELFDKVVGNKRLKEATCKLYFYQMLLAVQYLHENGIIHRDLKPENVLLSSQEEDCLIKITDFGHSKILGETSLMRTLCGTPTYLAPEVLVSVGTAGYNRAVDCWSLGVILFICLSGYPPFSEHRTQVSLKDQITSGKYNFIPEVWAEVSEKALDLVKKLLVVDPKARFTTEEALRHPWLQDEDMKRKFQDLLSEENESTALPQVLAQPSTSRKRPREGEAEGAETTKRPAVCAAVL
Mitogen-activated protein kinase 14 (Homo sapiens), sequence (Q16539 whole entry): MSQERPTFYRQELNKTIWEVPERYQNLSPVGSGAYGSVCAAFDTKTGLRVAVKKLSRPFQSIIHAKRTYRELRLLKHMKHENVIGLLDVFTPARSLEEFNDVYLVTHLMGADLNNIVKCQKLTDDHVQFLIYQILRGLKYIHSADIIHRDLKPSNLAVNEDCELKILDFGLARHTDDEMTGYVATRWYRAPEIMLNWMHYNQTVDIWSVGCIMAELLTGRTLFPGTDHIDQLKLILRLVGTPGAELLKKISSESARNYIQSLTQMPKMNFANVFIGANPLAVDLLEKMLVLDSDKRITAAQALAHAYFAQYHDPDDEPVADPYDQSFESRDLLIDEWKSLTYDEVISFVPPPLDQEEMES
Glycogen synthase kinase-3 beta, sequence (P49841 whole entry, looked up): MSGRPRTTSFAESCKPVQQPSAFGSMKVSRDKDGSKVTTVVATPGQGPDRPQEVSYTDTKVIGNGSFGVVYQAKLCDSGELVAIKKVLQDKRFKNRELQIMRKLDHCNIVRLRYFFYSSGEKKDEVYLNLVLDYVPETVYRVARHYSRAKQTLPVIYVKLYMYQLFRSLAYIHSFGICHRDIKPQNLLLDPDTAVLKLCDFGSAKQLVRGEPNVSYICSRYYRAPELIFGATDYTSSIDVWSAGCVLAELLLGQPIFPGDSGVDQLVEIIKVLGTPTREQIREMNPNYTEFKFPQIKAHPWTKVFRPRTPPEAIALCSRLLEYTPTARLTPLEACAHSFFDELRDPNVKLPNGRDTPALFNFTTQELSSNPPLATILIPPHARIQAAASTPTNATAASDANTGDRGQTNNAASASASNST
Tyrosine-protein kinase Lyn, sequence (P07948 2-512 limits assumed): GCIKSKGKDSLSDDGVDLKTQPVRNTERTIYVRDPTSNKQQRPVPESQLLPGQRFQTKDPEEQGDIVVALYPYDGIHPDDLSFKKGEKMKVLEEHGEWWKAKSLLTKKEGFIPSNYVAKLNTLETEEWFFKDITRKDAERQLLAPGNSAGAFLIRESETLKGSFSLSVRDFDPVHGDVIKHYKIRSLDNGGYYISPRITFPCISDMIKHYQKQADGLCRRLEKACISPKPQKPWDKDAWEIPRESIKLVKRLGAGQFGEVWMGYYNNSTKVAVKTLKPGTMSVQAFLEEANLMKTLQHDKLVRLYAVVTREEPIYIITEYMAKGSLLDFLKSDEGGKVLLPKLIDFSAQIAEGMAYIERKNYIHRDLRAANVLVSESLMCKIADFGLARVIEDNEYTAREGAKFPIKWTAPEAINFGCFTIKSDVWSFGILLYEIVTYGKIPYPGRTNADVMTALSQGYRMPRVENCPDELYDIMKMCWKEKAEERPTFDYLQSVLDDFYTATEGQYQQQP
Tyrosine-protein kinase Fyn, sequence (P06241 2-537 limits assumed): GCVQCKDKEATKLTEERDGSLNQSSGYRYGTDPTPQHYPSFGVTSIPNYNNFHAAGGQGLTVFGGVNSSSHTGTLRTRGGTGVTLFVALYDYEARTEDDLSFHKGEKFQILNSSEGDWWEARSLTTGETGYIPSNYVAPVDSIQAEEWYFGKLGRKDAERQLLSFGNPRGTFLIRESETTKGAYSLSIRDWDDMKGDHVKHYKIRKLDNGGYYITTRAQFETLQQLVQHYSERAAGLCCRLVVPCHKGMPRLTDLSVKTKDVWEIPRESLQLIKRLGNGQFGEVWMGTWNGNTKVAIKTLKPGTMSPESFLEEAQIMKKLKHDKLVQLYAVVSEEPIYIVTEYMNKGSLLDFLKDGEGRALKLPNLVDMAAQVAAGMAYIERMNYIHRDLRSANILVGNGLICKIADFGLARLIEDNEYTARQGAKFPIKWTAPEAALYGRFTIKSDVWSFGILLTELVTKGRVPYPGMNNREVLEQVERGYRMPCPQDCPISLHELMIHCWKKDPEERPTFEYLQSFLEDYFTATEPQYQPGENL
RAC-beta serine/threonine-protein kinase, sequence (P31751 whole entry): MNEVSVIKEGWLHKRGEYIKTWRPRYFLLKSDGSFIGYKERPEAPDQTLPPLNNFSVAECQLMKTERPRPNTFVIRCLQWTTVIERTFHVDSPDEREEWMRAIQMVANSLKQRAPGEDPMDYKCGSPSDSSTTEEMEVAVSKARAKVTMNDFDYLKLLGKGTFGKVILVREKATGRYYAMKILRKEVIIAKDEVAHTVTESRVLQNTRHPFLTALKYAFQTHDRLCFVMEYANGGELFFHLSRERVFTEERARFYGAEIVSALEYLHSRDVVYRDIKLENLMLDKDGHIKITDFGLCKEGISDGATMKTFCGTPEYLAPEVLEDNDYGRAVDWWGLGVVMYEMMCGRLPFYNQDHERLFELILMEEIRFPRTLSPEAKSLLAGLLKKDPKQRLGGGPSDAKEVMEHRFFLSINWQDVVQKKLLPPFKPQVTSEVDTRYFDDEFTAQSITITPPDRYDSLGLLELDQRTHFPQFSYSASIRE

`CNC(=O)C1CCC2(CCN(c3ncnc4[nH]cnc34)CC2)NC1` (racemic): the inhibition amounted to 41% in test [1]; 26% in test [2]; 8% in test [3]; 80% in test [4]; 95% in the test listed under Homo sapiens; 16% in [5]. In addition, the inhibition turned out to be 10% in [6]; 17% in [7]; 70% in [8]; 35% in [9]; 83% in test [10]; 16% in test [11]. The inhibition turned out to be 34% in [12], 0% in test [13] and 21% in [14].

`O=S(=O)(c1cccc2cnccc12)N1CCC2(CCCCN2)CC1`: the inhibition worked out at 10% in test [1]; 18% in [2]; 9% in test [3]; 76% in test [4]; 89% in the test listed under Homo sapiens; 3% in test [5]. The inhibition came out at 14% in test [6]; 28% in test [7]; 0% in test [8]; 24% in [9]; 27% in test [10]; 7% in test [11]. Besides, the inhibition amounted to 26% in test [12], 0% in [13] and 25% in test [14].

Turning to `c1nc(N2CCC3(CCCCC3)CC2)c2nc[nH]c2n1`, the inhibition is 6% in [1]; 21% in test [2]; 33% in test [3]; 35% in test [4]; 55% in the test filed under Homo sapiens; 8% in test [5]. Moreover, the inhibition in test [6] was 10%; in test [7] it was 40%; in test [8] it was 17%; in test [9], 5%; in test [10] it was 16%; in test [11], 6%. Also, the inhibition in test [12] was 25%; in test [13], 2%; in [14] it was 6%.

Take `O=C(C1CCC2(CCN(c3ncnc4[nH]cnc34)CC2)NC1)N1CCOCC1` (racemic): the inhibition stood at 25% in [1]; 17% in test [2]; 0% in test [3]; 62% in test [4]; 85% in the test listed under Homo sapiens; 16% in [5]. In addition, the inhibition in test [6] came to 11%; in [7], 9%; in [8], 65%; in [9] it was 27%; in test [10] it was 66%; in test [11] it was 9%. In addition, the inhibition in test [12] was 29%; in test [13], 18%; in test [14], 14%.

As to `c1nc(N2CCC3(CCCOC3)CC2)c2nc[nH]c2n1`, the inhibition was 6% in [1]; 34% in test [2]; 36% in test [3]; 45% in [4]; 67% in the test listed under Homo sapiens; 2% in test [5]. Besides, the inhibition was 15% in test [6]; 66% in test [7]; 26% in [8]; 17% in test [9]; 25% in test [10]; 3% in test [11]. Besides, the inhibition turned out to be 28% in test [12], 7% in test [13] and 9% in test [14].

For the compound `NC1(Cc2ccccc2)CCN(c2ncnc3[nH]cnc23)CC1`, the inhibition in [1] came to 74%; in test [2] it was 72%; in [3], 39%; in test [4] it was 73%; in the test filed under Homo sapiens, 96%; in test [5], 0%. The inhibition in test [6] was determined as 23%; in [7] it was 53%; in [8], 62%; in test [9] it was 53%; in test [10] it was 93%; in test [11], 11%. Besides, the values for the inhibition in test [12], in [13] and in test [14] were 74%, 0% and 40%, respectively.

On to `c1nc(N2CCC3(CCNC3)CC2)c2nc[nH]c2n1`, for which the inhibition came out at 70% in [1]; 65% in test [2]; 84% in test [3]; 94% in [4]; 99% in the test filed under Homo sapiens; 6% in [5]. For the same compound, the inhibition in [6] came to 66%; in [7], 39%; in test [8], 84%; in [9] it was 80%; in [10], 94%; in test [11], 3%. Further, the inhibition in [12] came out at 64%; in test [13], 26%; in test [14] it was 41%.

Take `c1nc(N2CCCC3(CCCNC3)C2)c2nc[nH]c2n1` (stereo not given): the inhibition was 37% in test [1]; 2% in test [2]; 8% in [3]; 71% in test [4]; 89% in the test listed under Homo sapiens; 4% in [5]. In addition, the inhibition in test [6] is 11%; in test [7], 15%; in test [8], 37%; in test [9], 7%; in test [10] it was 77%; in test [11], 5%. Besides, the inhibition in test [12] was found to be 26%; in test [13], 3%; in test [14], 8%.
